# Tests used:
# [1] = system: mouse rotarod assay; assay: mouse rotarod assay; type: in vivo; details: dose of 200 mg/kg
# [2] = system: mouse formalin model; assay: mouse formalin model of acute and persistent pain; type: in vivo; details: 200 mg/kg i.p., positive control
# Procedure, shortened: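 Mouse formalin model: test compounds given s.c. (10, 30, 60 mg/kg) or i.p. (30 mg/kg) to maximise exposure. The positive control was a reference analgesic at 200 mg/kg i.p. Formalin-induced flinches were counted over 65 min. Plasma and brain levels were sampled at study end (~90 min post-dose), and free plasma level was estimated from plasma protein binding.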
smiles,measurement,setting,value
NCC1(CC(=O)O)CCCCC1 [Gabapentin],behavioral side effects,[1],"behavioral side effects (i.e., sedation)"
same,efficacy in the formalin model (number of flinches),[2],Efficacy was seen

# From PMC10238246 (Medicinal Chemistry Research, 2023)
